MBD2 DNA inh: blocks human MBD2 binding to methylated DNA; AID 686964; inhibition, % at 4.4 µM; hit rate 0.31% among 370,000; TR-FRET, MBD2 binding to methylated oligonucleotide; Q9UBB5; in the data active = inhibition above about 13%
TDP2 inh: TDP2 (human) inhibition, absorbance primary screen; O95551; inhibition, % at 12.8 µM; recombinant TDP2, T5PNP hydrolysis, p-nitrophenol absorbance 415 nm; AID 720702; hit rate 0.34% among 370,000;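 active = inhibition above the mean of all tested compounds plus 3 SD, set per campaign, cut at about 25% in these data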;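 also: 0% = DMSO with enzyme and 100% = buffer with substrate but no TDP2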
Target sequence (O95551 whole entry, looked up): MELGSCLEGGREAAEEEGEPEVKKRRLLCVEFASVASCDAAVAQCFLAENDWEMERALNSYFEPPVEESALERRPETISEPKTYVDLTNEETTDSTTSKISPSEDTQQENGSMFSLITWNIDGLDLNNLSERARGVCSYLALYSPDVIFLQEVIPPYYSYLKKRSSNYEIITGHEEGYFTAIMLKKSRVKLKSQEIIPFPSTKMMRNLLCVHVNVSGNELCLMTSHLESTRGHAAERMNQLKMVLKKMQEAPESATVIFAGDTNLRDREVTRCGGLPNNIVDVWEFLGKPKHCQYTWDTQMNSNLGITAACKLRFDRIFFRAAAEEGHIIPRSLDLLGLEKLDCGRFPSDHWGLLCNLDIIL
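Read-out basis: percent inhibition. System: recombinant human TDP2. Buffer or medium: Mg2+-containing Tris-HCl buffer, pH 7.5. Repeats: single replicate. Timing: reaction 2 h, 37 °C. Benchmarks: high control without enzyme, low control DMSO plus TDP2. Probe or stimulus: 5 mM T5PNP. Doses: 12.8 µM only. Measured by: epi absorbance of p-nitrophenol freed from T5PNP by hydrolysis.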
LEDGF integ inh: blocks HIV-1 LEDGF/p75-dependent DNA integration; TR-FRET IN-LEDGF/p75 DNA integration, Eu/Cy5; inhibition, % at 3.7 µM; hit rate 0.64% among 370,000;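 active = inhibition above the screen-wide mean plus 3 SD, cut at about 13% in these data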;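 also: signal is the Cy5 over europium emission ratio at 671 and 618 nm; 0% = plate median of compound wells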
UHRF1 MBD2 ctr: blocks human UHRF1 binding to methylated DNA; Q96T88; UHRF1 binding to methylated oligo, TR-FRET; inhibition, % at 4.4 µM; hit rate 0.75% among 370,000; AID 687016; in the data active = inhibition above about 21%;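 also: UHRF1 SRA domain binding a hemimethylated CpG hairpin DNA probe; 0% = median of test compound wells and 100% = reference inhibitor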
* = called active by the depositor. The list is not random: actives were taken first. Their share in the collection is about 1.6%.

What do the screens show for `O=C(CCc1ccccc1)N[C@H]1[C@H](OCc2ccccc2)CCC[C@@]12C(=O)N(Cc1ccccc1)c1ccccc12`?
MBD2 DNA inh: 2; TDP2 inh: 6; LEDGF integ inh: -5; UHRF1 MBD2 ctr: -1

What do the screens show for `CCn1c2ccccc2c2cc(NC(=O)C(=O)N3CCOCC3)ccc21`?
MBD2 DNA inh: -1; TDP2 inh: 11; LEDGF integ inh: -5; UHRF1 MBD2 ctr: 23*

What do the screens show for `C=CCOC(=O)N[C@H](c1ccccc1)[C@H](C)/C=C/CC(=O)OC`?
MBD2 DNA inh: 4; TDP2 inh: 2; LEDGF integ inh: -3; UHRF1 MBD2 ctr: -2

What do the screens show for `Cc1ccc(C(=O)NCC(=O)O)o1`?
MBD2 DNA inh: 1; TDP2 inh: -5; LEDGF integ inh: 52*; UHRF1 MBD2 ctr: 0

Results for CC(Sc1nnc(Cc2ccccc2)o1)C(=O)NC1(C#N)CCCCC1 (stereo not drawn) ?
MBD2 DNA inh: 2; TDP2 inh: -2; LEDGF integ inh: -10; UHRF1 MBD2 ctr: 24*

Results for Cc1ccc(CNC(=O)C2CC3Cn4c(nc5cc(C)c(C)cc54)C3N2C)o1 (stereo not drawn) ?
MBD2 DNA inh: 2; TDP2 inh: -6; LEDGF integ inh: 4; UHRF1 MBD2 ctr: 3

What do the screens show for `Cc1cc(Cl)ccc1OC(C)C(=O)Nc1ccccc1N1CCOCC1` (stereo not drawn)?
MBD2 DNA inh: 12; TDP2 inh: 4; LEDGF integ inh: 10; UHRF1 MBD2 ctr: 21*

What do the screens show for `COc1ccc(-n2c(SCC(=O)Nc3cc(C)c(NC(=O)c4ccccc4)cc3OC)nnc2-c2ccco2)cc1`?
MBD2 DNA inh: -2; TDP2 inh: -15; LEDGF integ inh: 3; UHRF1 MBD2 ctr: 2

Results for CCc1nc(Sc2nnnn2-c2ccccc2)c2c3c(sc2n1)CCCC3 ?
MBD2 DNA inh: 2; TDP2 inh: -4; LEDGF integ inh: -5; UHRF1 MBD2 ctr: 42*

Results for Nc1[nH]c(C(=O)c2ccccc2)c(-c2ccc(Cl)cc2F)c1C(=O)NCCc1c[nH]c2ccccc12 ?
MBD2 DNA inh: 4; TDP2 inh: 5; LEDGF integ inh: 0; UHRF1 MBD2 ctr: -4

How did COc1ccc(CN2C(=O)N3Cc4ccc(C)cc4C3CS2(=O)=O)cc1 (stereo not drawn) do in these assays?
MBD2 DNA inh: -1; TDP2 inh: -11; LEDGF integ inh: 4; UHRF1 MBD2 ctr: 0

How did O=C(CNS(=O)(=O)c1cccc2ccccc12)N1CCN(c2ncccn2)CC1 do in these assays?
MBD2 DNA inh: -2; TDP2 inh: -1; LEDGF integ inh: 3; UHRF1 MBD2 ctr: -1

Results for COc1cccc(N/N=C/c2cccc(Br)c2O)c1 ?
MBD2 DNA inh: 3; TDP2 inh: 3; LEDGF integ inh: -3; UHRF1 MBD2 ctr: -2

What do the screens show for `Cc1cc(C(=O)N/N=C/c2sccc2C)no1`?
MBD2 DNA inh: 2; TDP2 inh: 2; LEDGF integ inh: 0; UHRF1 MBD2 ctr: 23*

Results for O=C1CN(C(=O)COc2ccc(Cl)cc2Cl)c2ccccc2N1 ?
MBD2 DNA inh: 0; TDP2 inh: 2; LEDGF integ inh: 2; UHRF1 MBD2 ctr: -1

What do the screens show for `COc1ccc(-c2nc3c4ccccc4ccn3c2CC2CCCCC2)cc1OC`?
MBD2 DNA inh: 7; TDP2 inh: 5; LEDGF integ inh: 2; UHRF1 MBD2 ctr: 23*

How did C=CCN1C(=O)[C@@H](CC(=O)N2CCN(C(=O)OCC)CC2)[C@]2(C(=O)OC)CCCCC=C12 do in these assays?
MBD2 DNA inh: 5; TDP2 inh: 8; LEDGF integ inh: -2; UHRF1 MBD2 ctr: 2

What do the screens show for `O=C(Cc1ccc(S(=O)(=O)N2CCOCC2)s1)Nc1ccccc1Br`?
MBD2 DNA inh: -5; TDP2 inh: 0; LEDGF integ inh: 3; UHRF1 MBD2 ctr: 29*

Results for O=C(NCC1CCN(C(=O)C(=O)c2cccs2)CC1)c1ccncc1 ?
MBD2 DNA inh: -3; TDP2 inh: 0; LEDGF integ inh: -5; UHRF1 MBD2 ctr: 0

How did COc1cccc(C(=O)n2ccc3ccc(-c4ccc5ccn(Cc6ccc(C#N)cc6)c5c4)cc32)c1 do in these assays?
MBD2 DNA inh: -3; TDP2 inh: 1; LEDGF integ inh: -2; UHRF1 MBD2 ctr: -2

Results for COc1ccc(-c2ccc(SCC(=O)Nc3nccs3)nn2)cc1OC ?
MBD2 DNA inh: 4; TDP2 inh: -5; LEDGF integ inh: 4; UHRF1 MBD2 ctr: 21*

How did O=C(O)c1ccc2c(c1)[C@@H]1C=CC[C@@H]1[C@H](c1ccccn1)N2 do in these assays?
MBD2 DNA inh: 91*; TDP2 inh: 26*; LEDGF integ inh: 95*; UHRF1 MBD2 ctr: 98*

How did CC(C)C[C@@H](CNCC(=O)[C@H](Cc1c[nH]c2ccccc12)NC(=O)c1[nH]cnc1C(=O)N[C@H](CN)CC(C)C)NC(=O)c1nc[nH]c1C(=O)N[C@@H](CC(=O)O)C(=O)O do in these assays?
MBD2 DNA inh: 9; TDP2 inh: 8; LEDGF integ inh: 1; UHRF1 MBD2 ctr: 22*

Results for Cc1cccc(NC(=O)CCS(=O)(=O)c2cccc3nonc23)c1C ?
MBD2 DNA inh: 11; TDP2 inh: 0; LEDGF integ inh: -1; UHRF1 MBD2 ctr: 27*

How did CCOc1cc(C2C(C#N)=C(N)Oc3n[nH]c(CC)c32)ccc1OCCN1CCOCC1 (stereo not drawn) do in these assays?
MBD2 DNA inh: 5; TDP2 inh: -8; LEDGF integ inh: -1; UHRF1 MBD2 ctr: 22*

How did Cc1cc(C)c(-c2cc(NC(=O)COC(=O)c3ccc(NC(=O)CC#N)cc3)n(-c3ccccc3)n2)cc1C do in these assays?
MBD2 DNA inh: 11; TDP2 inh: -8; LEDGF integ inh: -1; UHRF1 MBD2 ctr: 26*

Results for CCS(=O)(=O)N1CCN(c2ccc(S(=O)(=O)N3CCOCC3)cc2)CC1 ?
MBD2 DNA inh: 5; TDP2 inh: -2; LEDGF integ inh: -3; UHRF1 MBD2 ctr: 31*

How did COC(=O)c1ccc2nc(-c3ccc(Cl)cc3)c(Cc3ccccc3OC)n2c1 do in these assays?
MBD2 DNA inh: 9; TDP2 inh: -4; LEDGF integ inh: 2; UHRF1 MBD2 ctr: 20

How did O=C(NCc1ccc(F)cc1)c1ccc(NC(=O)C2CCCO2)cc1 (stereo not drawn) do in these assays?
MBD2 DNA inh: 2; TDP2 inh: 23; LEDGF integ inh: -1; UHRF1 MBD2 ctr: 38*

What do the screens show for `N[C@H](C(=O)N[C@@H](Cc1ccccc1)C(=O)N1CCC2CCN(S(=O)(=O)c3ccccc3)CC21)c1ccccc1` (stereo partly drawn)?
MBD2 DNA inh: 0; TDP2 inh: 10; LEDGF integ inh: 0; UHRF1 MBD2 ctr: 3

How did Cc1noc(C)c1COc1ccccc1C(=O)NC(C)c1ccc(Cl)cc1 (stereo not drawn) do in these assays?
MBD2 DNA inh: 0; TDP2 inh: 5; LEDGF integ inh: -3; UHRF1 MBD2 ctr: 32*

Results for O=C(O)/C=C\c1cc2c(cc1[N+](=O)[O-])OCO2 ?
MBD2 DNA inh: 4; TDP2 inh: 8; LEDGF integ inh: 1; UHRF1 MBD2 ctr: -2

How did COC(=O)c1ccc2nc(-c3ccc(Cl)cc3)c(Cc3ccccc3)n2c1 do in these assays?
MBD2 DNA inh: 2; TDP2 inh: 2; LEDGF integ inh: -1; UHRF1 MBD2 ctr: 23*

Results for CCOC(=O)c1cnc2c3c(noc13)CCC2 ?
MBD2 DNA inh: 7; TDP2 inh: 5; LEDGF integ inh: 1; UHRF1 MBD2 ctr: 1

Screening data from PubChem.
